For assay [1], the target named is T1, dTDP-4-dehydrorhamnose 3,5-epimerase (Mycobacterium tuberculosis (strain CDC 1551 / Oshkosh), UniProt P9WH10).
T1 sequence (P9WH10 whole entry): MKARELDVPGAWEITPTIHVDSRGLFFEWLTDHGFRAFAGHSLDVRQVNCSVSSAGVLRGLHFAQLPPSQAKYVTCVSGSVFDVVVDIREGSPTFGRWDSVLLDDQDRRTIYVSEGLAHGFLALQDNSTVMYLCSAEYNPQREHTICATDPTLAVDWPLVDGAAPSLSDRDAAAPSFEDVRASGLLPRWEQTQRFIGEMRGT
Kind of assay: Inhibition of Mycobacterium tuberculosis RmlC expressed in Escherichia coli by spectrophotometry. Put shortly:
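96-well absorbance assay at 340 nm (NADPH to NADP) in 200 μl of 50 mM MOPS pH 7.4 with 10% glycerol, 0.01% Triton X-100 and 1 mM MgCl2. Final RmlC 70 nM, RmlD 5 nM, TDP-KDX 200 μM, NADPH 25 μM; compound added in 4 μl DMSO. Reactions were started with RmlC and followed 80 min; IC50 came from initial velocities.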

In assay [2] the target is T2, dTDP-4-dehydrorhamnose 3,5-epimerase (Mycobacterium tuberculosis (strain CDC 1551 / Oshkosh)) (UniProt P9WH10).
T2 sequence (whole entry): T1 sequence (P9WH10 whole entry)
Kind of assay: Competitive inhibition of Mycobacterium tuberculosis RmlC expressed in Escherichia coli assessed as increase in Km of TDP-KDX. The method in brief:
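Competitive-mode test: TDP-KDX varied 0–100 μM with inhibitor at 0, 0.1, 0.15 and 0.2 μM. Km and Vmax were fitted by non-linear regression. Km(obs) was plotted against inhibitor concentration, and Ki was taken from the slope (Km/Ki, Km as y-intercept).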

Assay [3] in a line: Cytotoxicity against HAEC after 24 hrs. Details: species or system Homo sapiens. The method in brief:
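Human aortic endothelial cells were seeded at 1000 cells/well in EGM-2 and held 24 hr at 37 °C. They were then exposed 24 hr at 37 °C to a 16-point 2-fold series (final 100 μM to 3 nM) with a DMSO solvent control. Viability was read by CellTiter-Glo luminescence after 10 min, in triplicate.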

The target of assay [4] is T3, dTDP-4-dehydrorhamnose 3,5-epimerase /dTDP-4-dehydrorhamnose reductase (Mycobacterium tuberculosis (strain ATCC 25618 / H37Rv), UniProt P9WH09+P9WH11).
T3 sequence (P9WH09 whole entry): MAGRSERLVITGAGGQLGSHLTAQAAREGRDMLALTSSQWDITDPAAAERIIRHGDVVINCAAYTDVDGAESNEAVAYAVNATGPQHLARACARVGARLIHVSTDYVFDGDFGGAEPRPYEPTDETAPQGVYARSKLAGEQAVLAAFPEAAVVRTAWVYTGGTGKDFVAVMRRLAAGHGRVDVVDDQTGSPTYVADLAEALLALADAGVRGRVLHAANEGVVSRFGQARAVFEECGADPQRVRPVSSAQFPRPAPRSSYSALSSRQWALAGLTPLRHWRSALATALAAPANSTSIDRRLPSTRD
T3 sequence (P9WH11 whole entry): T1 sequence (P9WH10 whole entry)
Briefly: Inhibition of Mycobacterium tuberculosis RmlC/RmlD expressed in Escherichia coli by spectrophotometry. Put shortly:
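Final RmlC 2.63 × 10−4 μg/μl, RmlD 6.53 × 10−4 μg/μl, NADPH 25 μM, TDP-KDX 200 μM. A 16-point 2-fold series (55 μM to 1.7 nM) was read as the 90-min drop in 340/460 nm fluorescence at 25 °C, in triplicate. IC50 came from a 4-parameter logistic fit.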

The target in assay [5] is T2, dTDP-4-dehydrorhamnose 3,5-epimerase (Mycobacterium tuberculosis (strain CDC 1551 / Oshkosh)). Kind of assay: Inhibition of Mycobacterium tuberculosis RmlC expressed in Escherichia coli at 5 uM by spectrophotometry.
For assay [6] the target is unchanged. Kind of assay: Inhibition of Mycobacterium tuberculosis RmlC expressed in Escherichia coli at 0.5 uM by spectrophotometry.
Assay [7] has as its system Mycobacterium tuberculosis. Briefly: Antimycobacterial activity against Mycobacterium tuberculosis H37Rv by microbroth dilution method. It is filed as functional. (In general: Dilution methods test growth across graded concentrations, often in twofold steps.)
Assay [8] deals with T2, dTDP-4-dehydrorhamnose 3,5-epimerase (Mycobacterium tuberculosis (strain CDC 1551 / Oshkosh)). Kind of assay: Inhibition of Mycobacterium tuberculosis RmlC expressed in Escherichia coli at 0.25 uM by spectrophotometry.
Assay [9] shares this target. Briefly: Reversible inhibition of Mycobacterium tuberculosis RmlC expressed in Escherichia coli by time-dependence study. The method in brief:
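RmlD, TDP-KDX and NADPH were added, and the NADPH fluorescence decrease was followed over 200 min. Slopes from the later phase were compared with a no-compound control.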

For orientation: IC50 means the point on the concentration scale where inhibition reaches its midpoint. As usually defined, the Ki is the equilibrium dissociation constant of an inhibitor or competing ligand from its target. The term inhibition denotes the relative decrease from the control value, in per cent. One may read the MIC as the lowest concentration that inhibits growth of the organism. High values mean a less susceptible organism, low ones a more susceptible organism.

Converted amounts (≈) assume the structure as drawn. The source made the active and inactive calls. No cut-off for these calls is given here.

Consider `CCn1c2ccccc2c2nnc(S(=O)(=O)CCCn3c(=O)[nH]c4ccccc43)nc21`, for which the IC50 in assay [1] worked out at 800 nM.
For `CCn1c2ccccc2c2nnc(SCCCn3c(=O)[nH]c4ccccc43)nc21`, the IC50 in [1] stood at 200 nM; in assay [3], 75000 nM; in assay [4] it was 398 nM. Further, the Ki in [1] stood at 100 nM. Further, the result in assay [2] was Active. For the same compound, the results for the inhibition in assay [5], in [6] and in [8] were 83%, 72% and 52%, respectively. In [7], this compound had an MIC of 19 µg/mL (≈ 47 µM). Further, in assay [9], the inhibition entry is “Active”.
In turn, `CCCn1c2ccccc2c2nnc(SCCCn3c(=O)[nH]c4ccccc43)nc21` came in with a concentration for half-maximal inhibition (IC50) in assay [1] of 1250 nM. This compound came in with an MIC in assay [7] of 9 µg/mL (≈ 21.5 µM).
`O=c1[nH]c2ccccc2n1CCCSc1nnc2c(n1)[nH]c1ccccc12` registered an IC50 in [1] of 3300 nM.
Compound `C=CCn1c2ccc(C)cc2c2nnc(SCCCn3c(=O)[nH]c4ccccc43)nc21` yielded an IC50 in assay [1] of 20000 nM. The compound also returned an MIC in assay [7] of 25 µg/mL (≈ 58.1 µM).
Regarding `O=c1[nH]c2ccccc2n1CCCSc1nnc2c3ccccc3n(Cc3ccccc3)c2n1`, inhibition in assay [1] was half-maximal at 2900 nM (IC50). The compound also returned an MIC in assay [7] above 50 µg/mL.
Turning to `C=CCn1c2ccccc2c2nnc(SCCCn3c(=O)[nH]c4ccccc43)nc21`, in assay [1], the IC50 was determined as 120 nM and the Ki turned out to be 62 nM. The same compound came in with an MIC in [7] of 13 µg/mL (≈ 31.2 µM).
As to `C=CCn1c2ccccc2c2nnc(SCn3c(=O)[nH]c4ccccc43)nc21`, 10300 nM corresponded to half-maximal inhibition in assay [1] (IC50).
In [1], `Cn1c2ccccc2c2nnc(SCCCn3c(=O)[nH]c4ccccc43)nc21` had an IC50 of 500 nM. In assay [7], this compound gave a minimum inhibitory concentration (MIC) of 9 µg/mL (≈ 23 µM).
Compound `C=CCn1c2ccccc2c2nnc(S(=O)(=O)CCCn3c(=O)[nH]c4ccccc43)nc21` yielded an IC50 in assay [1] of 400 nM.

(Values after ChEMBL document CHEMBL1157710, “Identification of triazinoindol-benzimidazolones as nanomolar inhibitors of the Mycobacterium tuberculosis enzyme TDP-6-deoxy-d-xylo-4-hexopyranosid-4-ulose 3,5-epimerase (RmlC)” (Bioorg Med Chem, 2010).)
